Test results reported in ChEMBL document CHEMBL1275417, “Biological activities of novel gyrase inhibitors of the aminocoumarin class” (Antimicrob Agents Chemother, 2008).
≈ marks a conversion by molar mass, not a printed value. Calls of active or inactive are those of the source. No cut-off for these calls is given here.

Tests used:
[1] = target: DNA gyrase subunit B (Escherichia coli, UniProt P0AES6); test: Inhibition of Escherichia coli JM109 DNA gyrase subunit B assessed as ATP hydrolysis by ATPase assay
[2] = target: DNA gyrase subunit A (Escherichia coli K-12) (UniProt P0AES4); test: Inhibition of Escherichia coli K-12 DNA gyrase A expressed in Escherichia coli DC2 assessed as compound concentration required for => 4-fold induction of luxCDABE operon by reported gene assay
Summary of the method: (§1)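 E. coli DC2 carrying a gyrA or sulA promoter–luxCDABE (Photorhabdus) fusion plasmid. Grown overnight at 37°C in LB with 2 μg/ml tetracycline, then diluted 1:100 in LB without tetracycline and precultured 1.5 h at 37°C. Compounds were added from DMSO stocks to 1% final DMSO and incubated 5 h at 37°C. Bioluminescence was divided by A595, and induction factor is the treated/untreated ratio. The value is the lowest test concentration giving ≥4-fold induction.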

[3] = target: T1, Cell division inhibitor SulA (Escherichia coli K-12) (UniProt P0AFZ5); test: Inhibition of Escherichia coli K-12 DNA sulA expressed in Escherichia coli DC2 assessed as compound concentration required for => 4-fold induction of luxCDABE operon by reported gene assay; summary of the method: as §1
T1 sequence (whole entry): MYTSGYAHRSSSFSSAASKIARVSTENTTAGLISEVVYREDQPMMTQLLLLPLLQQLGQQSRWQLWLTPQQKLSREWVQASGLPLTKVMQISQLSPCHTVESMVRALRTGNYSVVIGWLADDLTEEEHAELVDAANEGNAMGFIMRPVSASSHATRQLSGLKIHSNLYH

[4] = system: Staphylococcus aureus; test: Antibacterial activity against Staphylococcus aureus ATCC 43300 by broth microdilution method; type: functional
[5] = system: Pseudomonas aeruginosa; test: Antibacterial activity against Pseudomonas aeruginosa ATCC 27853 by broth microdilution method; type: functional
[6] = system: Staphylococcus aureus; test: Antibacterial activity against Staphylococcus aureus 80CR5 by broth microdilution method; type: functional
[7] = system: Escherichia coli; test: Antibacterial activity against Escherichia coli UB1005 by broth microdilution method; type: functional
[8] = system: Klebsiella pneumoniae; test: Antibacterial activity against Klebsiella pneumoniae ATCC 27736 by broth microdilution method; type: functional
[9] = system: Streptococcus pneumoniae; test: Antibacterial activity against Streptococcus pneumoniae TUPELO by broth microdilution method; type: functional
[10] = system: Enterococcus faecalis; test: Antibacterial activity against Enterococcus faecalis ATCC 29212 by broth microdilution method; type: functional
[11] = system: Escherichia coli; test: Antibacterial activity against Escherichia coli ATCC 25922 by broth microdilution method; type: functional
[12] = system: Staphylococcus aureus; test: Antibacterial activity against Staphylococcus aureus ATCC 29213 by broth microdilution method; type: functional
[13] = system: Enterococcus faecium; test: Antibacterial activity against Enterococcus faecium ATCC 19434 by broth microdilution method; type: functional
[14] = system: Pseudomonas aeruginosa; test: Antibacterial activity against Pseudomonas aeruginosa K799/WT by broth microdilution method; type: functional
[15] = system: Streptococcus pneumoniae; test: Antibacterial activity against Streptococcus pneumoniae ATCC 49619 by broth microdilution method; type: functional
[16] = system: Pseudomonas aeruginosa; test: Antibacterial activity against Pseudomonas aeruginosa K799/61 by broth microdilution method; type: functional
[17] = target: DNA gyrase (Escherichia coli); test: Inhibition of Escherichia coli JM109 DNA gyrase assessed as DNA triple helix formation by supercoiling assay
[18] = system: Escherichia coli; test: Antibacterial activity against Escherichia coli DC2 by broth microdilution method; type: functional
[19] = system: Streptococcus pneumoniae; test: Antibacterial activity against Streptococcus pneumoniae SL336-T by broth microdilution method; type: functional

| Structure (SMILES) | IC50 [1] [nM] | Activity [2] | Activity [3] | IC50 [17] [nM] | further results |
| --- | --- | --- | --- | --- | --- |
| CCCc1cc(C(=O)Nc2c(O)c3ccc(O[C@@H]4OC(C)(C)[C@H](OC)[C@@H](O)[C@H]4O)c(C)c3oc2=O)ccc1O | > 10000 | 3.1 µM | inactive | – | – |
| COc1cc(C(=O)Nc2c(O)c3ccc(O[C@@H]4OC(C)(C)[C@H](OC)[C@@H](O)[C@H]4O)c(C)c3oc2=O)ccc1O | > 10000 | inactive | inactive | – | – |
| CO[C@@H]1[C@@H](O)[C@@H](O)[C@H](Oc2ccc3c(O)c(NC(=O)c4cc(C)c(O)c(C)c4)c(=O)oc3c2C)OC1(C)C | > 10000 | inactive | inactive | – | – |
| CO[C@@H]1[C@@H](O)[C@@H](O)[C@H](Oc2ccc3c(O)c(NC(=O)c4ccccc4)c(=O)oc3c2C)OC1(C)C | > 10000 | inactive | inactive | – | – |
| CO[C@@H]1[C@@H](O)[C@@H](OC(=O)c2ccc(C)[nH]2)[C@H](Oc2ccc3c(O)c(NC(=O)/C=C/c4ccccc4)c(=O)oc3c2Cl)OC1(C)C | 598 | > 100 µM | inactive | 1200 | – |
| CO[C@@H]1[C@@H](OC(N)=O)[C@@H](O)[C@H](Oc2ccc3c(O)c(NC(=O)c4ccc(O)c(CC=C(C)C)c4)c(=O)oc3c2C)OC1(C)C [NOVOBIOCIN] | – | 3.1 µM | 6.3 µM | – | MIC [4]: 0.25 µg/mL (≈ 0.408 µM); MIC [5]: > 32 µg/mL; MIC [6]: > 32 µg/mL; MIC [7]: > 32 µg/mL; MIC [8]: > 32 µg/mL; MIC [9]: 2 µg/mL (≈ 3.26 µM); MIC [10]: > 32 µg/mL; MIC [11]: > 32 µg/mL; MIC [12]: 0.25 µg/mL (≈ 0.408 µM); MIC [13]: > 32 µg/mL; MIC [14]: > 32 µg/mL; MIC [15]: 1 µg/mL (≈ 1.63 µM); MIC [16]: 1 µg/mL (≈ 1.63 µM); MIC [18]: 4 µg/mL (≈ 6.53 µM); MIC [19]: 2 µg/mL (≈ 3.26 µM) |
| CO[C@@H]1[C@@H](O)[C@@H](OC(=O)c2ccc(C)[nH]2)[C@H](Oc2ccc3c(O)c(NC(=O)c4ccc(SC)cc4)c(=O)oc3c2Cl)OC1(C)C | 280 | inactive | 12.5 µM | – | – |
| CO[C@@H]1[C@@H](O)[C@@H](OC(=O)c2ccc(C)[nH]2)[C@H](Oc2ccc3c(O)c(NC(=O)c4ccccc4)c(=O)oc3c2Cl)OC1(C)C | 297 | > 100 µM | 50 µM | 110 | – |
| CO[C@@H]1[C@@H](OC(=O)c2ccc(C)[nH]2)[C@@H](O)[C@H](Oc2ccc3c(O)c(NC(=O)c4ccc(O)c(CC=C(C)C)c4)c(=O)oc3c2Cl)OC1(C)C [CHLOROBIOCIN] | – | 1.6 µM | < 1 µM | – | MIC [4]: ≤ 0.06 µg/mL; MIC [5]: 8 µg/mL (≈ 11.5 µM); MIC [6]: 4 µg/mL (≈ 5.74 µM); MIC [7]: > 32 µg/mL; MIC [8]: 16 µg/mL (≈ 23 µM); MIC [9]: 1 µg/mL (≈ 1.43 µM); MIC [10]: 4 µg/mL (≈ 5.74 µM); MIC [11]: 32 µg/mL (≈ 45.9 µM); MIC [12]: ≤ 0.06 µg/mL; MIC [13]: > 32 µg/mL; MIC [14]: 16 µg/mL (≈ 23 µM); MIC [15]: 0.25 µg/mL (≈ 0.359 µM); MIC [16]: ≤ 0.06 µg/mL; MIC [18]: 2 µg/mL (≈ 2.87 µM); MIC [19]: 1 µg/mL (≈ 1.43 µM) |
| CO[C@@H]1[C@@H](O)[C@@H](OC(=O)c2ccc(C)[nH]2)[C@H](Oc2ccc3c(O)c(NC(=O)c4ccc(N)c(C)c4)c(=O)oc3c2C)OC1(C)C | 784 | > 100 µM | 100 µM | 190 | – |
| COc1cc(C(=O)Nc2c(O)c3ccc(O[C@@H]4OC(C)(C)[C@H](OC)[C@@H](O)[C@H]4OC(=O)c4ccc(C)[nH]4)c(Cl)c3oc2=O)ccc1O | 891 | inactive | 100 µM | 460 | – |
| CCCc1cc(C(=O)Nc2c(O)c3ccc(O[C@@H]4OC(C)(C)[C@H](OC)[C@@H](O)[C@H]4OC(=O)c4ccc(C)[nH]4)c(C)c3oc2=O)ccc1O | 758 | 25 µM | 100 µM | 140 | – |
| CO[C@@H]1[C@@H](O)[C@@H](OC(=O)c2ccc(C)[nH]2)[C@H](Oc2ccc3c(O)c(NC(=O)c4cc(C)c(O)c(C)c4)c(=O)oc3c2Cl)OC1(C)C | 376 | 100 µM | 100 µM | 320 | – |
| C=CCc1cc(C(=O)Nc2c(O)c3ccc(O[C@@H]4OC(C)(C)[C@H](OC)[C@@H](O)[C@H]4OC(=O)c4ccc(C)[nH]4)c(C)c3oc2=O)ccc1O | 2790 | inactive | 100 µM | 460 | – |
| CO[C@@H]1[C@@H](O)[C@@H](O)[C@H](Oc2ccc3c(O)c(NC(=O)/C=C/c4ccccc4)c(=O)oc3c2C)OC1(C)C | > 10000 | inactive | inactive | – | – |

Continued, in another order:

| IC50 [1] [nM] | Activity [2] | Activity [3] | IC50 [17] [nM] | Structure (SMILES) | further results |
| --- | --- | --- | --- | --- | --- |
| 90 | 6.3 µM | 3.1 µM | 34 | CO[C@@H]1[C@@H](OC(=O)c2ccc(C)[nH]2)[C@@H](O)[C@H](Oc2ccc3c(O)c(NC(=O)/C=C/c4ccccc4)c(=O)oc3c2Cl)OC1(C)C | MIC [4]: 1 µg/mL (≈ 1.56 µM); MIC [5]: > 32 µg/mL; MIC [6]: > 32 µg/mL; MIC [7]: > 32 µg/mL; MIC [8]: > 32 µg/mL; MIC [9]: 16 µg/mL (≈ 25 µM); MIC [10]: 16 µg/mL (≈ 25 µM); MIC [11]: > 32 µg/mL; MIC [12]: 0.25 µg/mL (≈ 0.391 µM); MIC [13]: > 32 µg/mL; MIC [14]: > 32 µg/mL; MIC [15]: 8 µg/mL (≈ 12.5 µM); MIC [16]: 4 µg/mL (≈ 6.26 µM); MIC [18]: 32 µg/mL (≈ 50.1 µM); MIC [19]: 16 µg/mL (≈ 25 µM) |
| 84 | 3.1 µM | 1.6 µM | 19 | CCCc1cc(C(=O)Nc2c(O)c3ccc(O[C@@H]4OC(C)(C)[C@H](OC)[C@@H](OC(=O)c5ccc(C)[nH]5)[C@H]4O)c(C)c3oc2=O)ccc1O | MIC [4]: ≤ 0.06 µg/mL; MIC [5]: > 32 µg/mL; MIC [6]: 32 µg/mL (≈ 49.2 µM); MIC [7]: > 32 µg/mL; MIC [8]: > 32 µg/mL; MIC [9]: 4 µg/mL (≈ 6.15 µM); MIC [10]: 16 µg/mL (≈ 24.6 µM); MIC [11]: > 32 µg/mL; MIC [12]: ≤ 0.06 µg/mL; MIC [13]: > 32 µg/mL; MIC [14]: > 32 µg/mL; MIC [15]: 2 µg/mL (≈ 3.07 µM); MIC [16]: 0.5 µg/mL (≈ 0.768 µM); MIC [18]: 8 µg/mL (≈ 12.3 µM); MIC [19]: 2 µg/mL (≈ 3.07 µM) |
| 131 | 6.3 µM | 6.3 µM | – | CO[C@@H]1[C@@H](OC(=O)c2ccc(C)[nH]2)[C@@H](O)[C@H](Oc2ccc3c(O)c(NC(=O)c4ccccc4)c(=O)oc3c2C)OC1(C)C | – |
| 219 | 50 µM | 50 µM | 50 | CO[C@@H]1[C@@H](OC(=O)c2ccc(C)[nH]2)[C@@H](O)[C@H](Oc2ccc3c(O)c(NC(=O)c4ccccc4)c(=O)oc3c2)OC1(C)C | – |
| 106 | inactive | 50 µM | – | CO[C@@H]1[C@@H](OC(=O)c2ccc(C)[nH]2)[C@@H](O)[C@H](Oc2ccc3c(O)c(NC(=O)/C=C/c4ccccc4)c(=O)oc3c2C)OC1(C)C | – |
| 72 | 3.1 µM | 3.1 µM | < 5 | CO[C@@H]1[C@@H](OC(=O)c2ccc(C)[nH]2)[C@@H](O)[C@H](Oc2ccc3c(O)c(NC(=O)c4ccccc4)c(=O)oc3c2Cl)OC1(C)C | – |
| 276 | 50 µM | 50 µM | 280 | CO[C@@H]1[C@@H](OC(=O)c2ccc(C)[nH]2)[C@@H](O)[C@H](Oc2ccc3c(O)c(NC(=O)/C=C/c4ccc(O)c(Cl)c4)c(=O)oc3c2)OC1(C)C | – |
| 137 | 25 µM | 25 µM | 32 | CO[C@@H]1[C@@H](OC(=O)c2ccc(C)[nH]2)[C@@H](O)[C@H](Oc2ccc3c(O)c(NC(=O)/C=C/c4ccc(O)c(Cl)c4)c(=O)oc3c2Cl)OC1(C)C | – |
| 185 | 25 µM | 25 µM | 75 | COc1cc(C(=O)Nc2c(O)c3ccc(O[C@@H]4OC(C)(C)[C@H](OC)[C@@H](OC(=O)c5ccc(C)[nH]5)[C@H]4O)cc3oc2=O)ccc1O | – |
